# Compound activity as filed in PubChem.
# T cell HTS – modulators of CD8 T cell-vesicle binding, primary screen, mouse 2C CD8+ T cells, flow cytometry; 2C CD8+ T cell-vesicle binding; stronger effect = lower value; response (vesicle binding), % at 7 µM; 330,000 compounds, 0.068% hits; AID 2052, 2009;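 active = response, share of CD8 T cells binding vesicles, and their 90th percentile fluorescence all below set limits, cut at about 80% in these data, passing the limit was not always enough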;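 note: values below 100% mean blocked vesicle binding to the CD8+ T cells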
#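 Incubation: binding step 1.5 h, 37 °C, antibody labelling 20 min, ice; system: murine 2C transgenic CD8+ T lymphocytes; technique: cytometric PE anti-B7-1 and Alexa647 anti-CD8 signals after 1% paraformaldehyde fixation; also added: QL9-charged Drosophila Ld/ICAM-1/B7-1 vesicles; control set: naked versus QL9-loaded vesicles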
# N-glyco inh – increase of ERlucT glycosylation luciferase signal, primary screen, N-linked glycosylation inhibitor project, D54 ERlucT cells, luminescence, set 2; D54 ERlucT glycosylation luciferase reporter, 24 h; percent of 100 nM tunicamycin response; reporter increase, % at 12.5 µM; 360,000 compounds, 0.23% hits;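 active = mean luciferase reporter signal, scaled so untreated is 0 and the glycosylation-blocking control 100, at or above a set limit in every replicate; inconclusive = mean reaches the limit but not every replicate does; inactive = mean below the limit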;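 note: luciferase carries N-glycosylation sites so blocking glycosylation raises the light; 0% = median of neutral control wells and 100% = median of 100 nM tunicamycin wells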
# ALR H2O2 inh – inhibitors of human ALR sulfhydryl oxidase, primary screen, biochemical, H2O2 detection, HRP-luminol luminescence, single point | FAD-linked sulfhydryl oxidase ALR (Homo sapiens), P55789 | purified ALR, DTT oxidation | inhibition, % (test concentration not listed) | 290,000 compounds, 3.8% hits | AID 485317, 2010;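 active = mean replicate inhibition above about 79%, with every replicate also reaching it, limit read from the data; inconclusive = only one of the two criteria met; inactive = mean below limit and not every replicate reaching it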
# Target sequence (P55789 whole entry, looked up): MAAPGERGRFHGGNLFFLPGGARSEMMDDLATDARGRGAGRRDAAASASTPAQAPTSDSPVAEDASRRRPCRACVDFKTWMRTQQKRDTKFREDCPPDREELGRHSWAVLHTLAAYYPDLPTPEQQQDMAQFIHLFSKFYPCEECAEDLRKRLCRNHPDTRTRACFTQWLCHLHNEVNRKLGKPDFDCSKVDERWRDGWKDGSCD
# * = called active by the depositor; i = inactive; ? = inconclusive; · = no result shown. The full list was thinned out, with hits kept by preference.
SMILES,T cell HTS,N-glyco inh,ALR H2O2 inh
CCCCOc1ccc(C(=O)OCC(=O)c2c(N)n(C)c(=O)n(C)c2=O)cc1,221.3,3.9,2.2
CC(C)N(C)c1ncnc2c1ncn2[C@H]1CN(Cc2ccc3c(c2)OCO3)C[C@@H](CO)O1,·,0.6,·
CN(Cc1nc2ccccc2c(=O)[nH]1)C(=O)C1CC(=O)N(c2cccc3ccccc23)C1 (stereo not given),412.6,3.7,-5.7
c1ccc(-n2nnc(-c3nccs3)n2)cc1,245.0,-6.3,94.5*
COc1cc(-c2cc(N)n(S(=O)(=O)c3ccccc3)n2)cc(OC)c1OC,352.2,4.3,58.5
COc1cc(/C=N/Nc2nc(=O)[nH]nc2C)ccc1O,355.8,-0.6,99.9*
COc1cccc(/C=C2/C(=O)NN(c3ccc(C)c(C)c3)C2=O)c1,210.6,2.6,98.5*
CCc1ccc(CNc2ccc3c(c2)ncn3C)cc1,780.0,-1.2,·
CN(C)c1ccc(/C=C(/C(=O)c2ccc(Cl)cc2Cl)n2cncn2)cc1,0.0,6.8,·
COc1cc(C(=O)c2ccccc2)c(OC)cc1C(=O)Nc1ccc(O)cc1,i,-4.5,99.7*
Nc1nc(SCc2ccc(Cl)cc2Cl)nc2nc3c(cc12)CCCC3,177.5,-2.9,90.3*
CCc1ccc(Sc2cc(C(=O)NCCN3CCOCC3)c3ccccc3n2)cc1,109.6,-7.1,-10.9
COc1ccc2nc3ccccc3nc2c1NC(=O)c1ccc(Cl)cc1Cl,376.3,5.0,·
CCOc1ccc(CC(C(N)=O)C(N)=O)cc1,i,2.1,-4.9
Cc1ccc2[nH]cc(CCNC(=O)/C=C/c3ccco3)c2c1,77.9*,2.0,3.6
COC(=O)c1ccc(Sc2ccc(C)cc2)c(N)c1,816.5,-1.1,-6.8
CCCc1c(O)nc(SCC(=O)NCCc2ccc(OC)c(OC)c2)[nH]c1=O,364.8,2.9,98.1*
Oc1ccc(Oc2ccc(Oc3ccc(O)cc3)cc2)cc1,189.1,-0.9,2.3
O=C(Cc1ccccc1)NCC(=O)Nc1ccccc1Br,328.2,-1.0,-3.0
Cc1cccc2sc(NC(=O)Cn3c(C)csc3=O)nc12,·,2.1,·
COc1ccc(N2CCN(C(=O)CN(C)S(=O)(=O)c3cccs3)CC2)cc1,136.4,-0.7,98.6*
COc1cc(-c2cc3nc(NCCc4ccncc4)ccn3n2)cc(OC)c1OC,·,28.4*,·
O=C(CCn1c(=O)oc2ccccc21)N1CCN(c2ccc(F)cc2)CC1,714.7,1.2,97.4*
COc1cc2ccc(=O)oc2cc1O,124.6,3.6,97.9*
Cc1ccc(C(=O)NCC(=O)OC(C)C(=O)Nc2ccc(N(C)C)cc2)cc1C (stereo not given),110.4,3.1,99.0*
SMILES,T cell HTS,N-glyco inh,ALR H2O2 inh
CCOC(=O)c1ccc(N2C(=O)C(O)=C(C(C)=O)C2c2ccc([N+](=O)[O-])cc2)cc1 (stereo not given),272.0,0.2,13.4
COCc1ccc(C(=O)NC2CCCc3c2cnn3-c2ccc(C)c(C)c2)o1 (stereo not given),314.1,-0.7,9.5
O=C(NC1CCN(Cc2ccc(Cl)cc2)CC1)c1cn(-c2ccccc2)nc1-c1cccnc1,603.6,-4.7,-24.3
Cc1ccc(OCCn2c(=O)n(C)c3ccccc32)cc1,243.9,1.3,-4.8
O=C(CN1CCCCC1)NNc1nc(-c2ccccc2)c2cc(Br)ccc2n1,i,0.5,89.8*
COc1ccc(OC(=O)COc2ccccc2C)cc1,376.7,-0.2,25.0
Cc1ccc(NC(=O)CNCCCN2CCOCC2)cc1S(=O)(=O)N1CCCCC1,63.4,-1.4,-4.2
CCOC(=O)C1=C(C)NC(C)=C(C(=O)OCC)C1c1ccc([N+](=O)[O-])s1,249.2,8.0,-12.0
COCCNC(=O)CSc1cc(-c2ccccc2)c2ccc(OC)cc2n1,907.5,-3.9,97.0*
c1ccc(Nc2c(-c3ccco3)nc3ccccn23)cc1,315.0,0.2,98.2*
O=C(CC(Sc1ccc(Br)cc1)C(=O)O)c1ccc(Br)cc1 (stereo not given),243.7,·,·
COc1ccc(C(=O)N/N=C/c2c(CO)cnc(C)c2O)cc1,326.7,-0.5,2.5
O=C(Nc1nc2c(s1)CCCC2)c1ccc(N2C(=O)CCC2=O)cc1,137.0,2.5,96.8*
C=CCC[C@@H](Cc1ccc(F)cc1)C(=O)OC[C@H](C)NC(=O)[C@@H](CC=C)CC(=O)N[C@@H](CO)Cc1ccccc1,i,-0.7,-2.5
CS(=O)(=O)N1CCc2cc(-c3csc(NC(=O)C(c4ccccc4)c4ccccc4)n3)ccc21,168.4,-6.4,2.2
COc1ccc2c(-c3ccccc3)cc(SCC(=O)NC(N)=O)nc2c1,341.0,2.4,-3.9
Cc1cc(C)cc(NC(=O)CSc2nc(=O)n(CCN3CCOCC3)c3c2CCCC3)c1,212.5,2.2,-17.6
Cc1ccc(OCC(O)CN2CCOCC2)c(C)c1 (stereo not given),83.8,-2.2,·
CCCCn1c(-c2csc3c2CCCC3)n[nH]c1=S,·,·,9.2
c1ccc2c(c1)CSc1ccccc1N2,301.6,-2.1,98.3*
O=C(CC(C(=O)O)c1c(F)cccc1Cl)c1ccc(Cl)cc1 (stereo not given),124.1,-1.4,-5.0
CC1=NN(Cc2ccccc2)C(=O)C1C(c1ccc(Cl)cc1)C(C#N)C#N (stereo not given),173.7,2.5,24.5
CCC(C)CCN1CCN=C1Nc1ccccc1 (stereo not given),346.9,-1.0,34.6
N#C/C(=C\c1cccnc1)C(=O)Nc1ccc(O)cc1F,168.3,4.7,·
COC(=O)c1ccc(N2NC(=O)/C(=C/c3ccc(-c4ccc(Cl)c(C(=O)O)c4)o3)C2=O)cc1,·,2.0,·
SMILES,T cell HTS,N-glyco inh,ALR H2O2 inh
COc1ccc(NC(=O)Nc2ccc3c(c2)CCC3)cc1,247.7,-0.3,-4.7
O=C(NC1CCCCC1)c1ccc(-c2ccccc2)cc1,393.4,-3.1,1.1
Nc1ncc(Br)cc1S(=O)(=O)NCCC(=O)N1CCN(c2ccccc2)CC1,478.4,-1.3,96.0*
O=C(NCCc1c[nH]c2ccccc12)/C(=C\c1cccs1)NC(=O)c1ccccc1,429.3,-0.2,-2.5
CC(C)(C)NC(=O)CSc1ncnc2c1cnn2-c1ccccc1,222.9,-3.4,1.6
Cc1ccccc1S(=O)(=O)NC(=O)C1(C)CCN1C(=O)COc1ccc(Cl)cc1 (stereo not given),·,2.6,·
CCOc1c(Br)cc(/C=C(\C#N)C(=O)NC2CC2)cc1OC,233.2,10.6,56.2
C[C@H](CO)N1C[C@H](C)[C@@H](CN(C)C(=O)NC2CCCCC2)Oc2c(NS(=O)(=O)c3cccs3)cccc2C1=O,241.0,-3.1,-5.1
CCOC(CCNC(=O)c1cc(-c2cccs2)nc2ccccc12)OCC,80.2,1.5,-0.5
Cc1cccc(NC(=O)Nc2ccc(Oc3c(F)c(F)c(F)c(F)c3F)cc2)c1,430.0,-0.6,1.1
O=C(NNc1cc(Br)c(O)c(Br)c1)c1ccccc1,515.2,0.2,98.7*
COC(=O)C1=CN(c2ccc(F)cc2)C=C(C(=O)OC)C1c1ccc(O)cc1,257.3,-1.5,-3.6
CCOC(=O)C1=C(COC(=O)c2cc(S(=O)(=O)N3CCOCC3)ccc2F)NC(=O)NC1C (stereo not given),·,1.8,·
